PubChem BioAssay AID602218 (Southern Research Specialized Biocontainment Screening …, 2012)
Records with an inconclusive call do not appear. Active and inactive are the calls of the source.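 Rule for the calls: active = inhibition of at least 30% at any tested concentration; inactive = the rest, inconclusive results apart.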

The molecules below were run against M18 aspartyl aminopeptidase (Plasmodium falciparum 3D7) (assay: inhibition of malaria M18 aspartyl aminopeptidase – biochemical, QFRET fluorogenic substrate, set 2, counter-screen for PfM17LAP inhibitor project, dose response (AID 602218)). Settings: recombinant PfM18AAP, H-Glu-NHMec fluorogenic cleavage.
How it was run: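 timing = 90 min reaction, room temperature | test system = purified recombinant Plasmodium falciparum M18 aspartyl aminopeptidase (rPFM18AAP) | also added = 0.1 mM H-Glu-NHMec substrate | medium = Tris-HCl buffer pH 7.5 with 2 mM CoCl2, 2% DMSO | measured by = fluorescence at 370/460 nm | evaluation = percent inhibition versus controls, IC50 by four-parameter logistic fit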

Row | IC50 [µM] | SMILES
1 | 16.4 | COc1ccc(CC(=O)NO)cc1
2 | 18.5 | CCCCOc1ccc(CCC(=O)NO)cc1
3 | 8.93 | O=C(Cc1ccc2c(c1)CCCC2)NO
4 | 13.7 | CCCCc1ccc(CC(=O)NO)cc1
5 | 40.2 | CCCCOc1ccc(CC(=O)N(C)O)cc1
6 | 11.4 | CC(C)COc1ccc(CC(=O)NO)cc1
7 | 7.13 | O=C(Cc1ccc(Oc2ccccc2)cc1)NO
8 | 10 | CCCCOc1ccc(CC(=O)NO)cc1
9 | 9.64 | O=C(Cc1ccc(OCc2ccccc2)cc1)NO
10 | 33.6 | Cc1ccc(CC(=O)NO)cc1
11 | 10.1 | O=C(NO)c1cccc2ccccc12
12 | 12.7 | CCCCOc1ccc(C(=O)NO)cc1
13 | 14.6 | COc1ccc(CCCC(=O)NO)cc1
14 | 65.4 | CCCCOc1ccc(CNc2c(N(C)O)c(=O)c2=O)cc1
15 | 54.6 | CC(C)(C(=O)NO)c1ccccc1
16 | 18 | CCCCCCCCCC(=O)NO
17 | 34.1 | CCOc1ccc(CC(=O)NO)cc1
18 | 29.2 | CN(O)C(=O)Cc1ccc(OCc2ccccc2)cc1

Same assay, conditions: recombinant PfM18AAP, H-Glu-NHMec fluorogenic cleavage; at 25 µM (top of the series)

Row | inhibition | SMILES
19 | inactive | CCCCOc1ccc(CNc2c(N(O)Cc3ccccc3)c(=O)c2=O)cc1

Same assay, conditions: recombinant PfM18AAP, H-Glu-NHMec fluorogenic cleavage; at 100 µM (top of the series)

Row | inhibition | SMILES
20 | inactive | COC(=O)Cc1ccc(OCCN(C)C)cc1
21 | inactive | CCCCOc1ccc(CC(=O)O)cc1
22 | inactive | CCCOc1ccc(CC(=O)OC)cc1
